BindingDB's records for doi:10.1021/jm048999e (2005)

Biological target: T1, 5-hydroxytryptamine receptor 1A (Rattus norvegicus, UniProt P19327)
T1 sequence (P19327 whole entry): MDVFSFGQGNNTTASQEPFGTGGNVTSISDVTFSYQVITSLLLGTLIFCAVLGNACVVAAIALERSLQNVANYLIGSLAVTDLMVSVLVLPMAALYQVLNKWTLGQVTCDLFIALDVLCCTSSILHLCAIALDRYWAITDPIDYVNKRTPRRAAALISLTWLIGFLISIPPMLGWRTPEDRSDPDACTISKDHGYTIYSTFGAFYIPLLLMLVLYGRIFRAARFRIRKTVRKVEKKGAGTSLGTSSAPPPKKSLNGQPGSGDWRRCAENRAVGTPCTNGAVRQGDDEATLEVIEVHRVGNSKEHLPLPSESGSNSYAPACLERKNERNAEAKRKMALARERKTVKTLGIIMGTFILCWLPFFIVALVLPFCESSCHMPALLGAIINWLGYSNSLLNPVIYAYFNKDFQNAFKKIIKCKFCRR
Assay: In vitro inhibition of [3H]8-OH-DPAT binding to 5-hydroxytryptamine 1A receptor in rat cerebral cortex membranes
How it was run: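 Rat cerebral cortex membranes (about 1 mg protein) incubated 15 min at 37 °C with 0.6 nM [3H]-8-OH-DPAT in 50 mM Tris-HCl, pH 7.4, containing 10 nM clonidine and 30 nM prazosin. Nonspecific binding with 10 µM 5-HT. Compounds screened at 10^-6 M; curves run if displacement exceeded 55%. Filtration, scintillation counting, triplicates, 2-4 experiments; Ki by Cheng-Prusoff.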

Question: With O=c1n(CN2CCN(c3cccc4ccccc34)CC2)c(O)c2n1CCC2 [2-(4-Naphthalen-1-yl-piperazin-1-ylmethyl)-tetrahydro-pyrrolo[1,2-c]imidazole-1,3-dione] as the compound, how does the Ki read?
Answer: The Ki was 10.4 nM.
